pIC50: −log10 of the molar value. ≈ marks a conversion by molar mass, not a printed value.
Tests used:
MAO-A = target: T1, MAO-A (Homo sapiens, UniProt P21397); assay: Inhibition of recombinant human MAO-A (active motif 31502) at 30 uM using luciferin as substrate incubated for 15 mins followed by substrate addition and measured after 60 mins by luminescence based method relative to control; conditions: probe luciferin
T1 sequence (P21397 whole entry): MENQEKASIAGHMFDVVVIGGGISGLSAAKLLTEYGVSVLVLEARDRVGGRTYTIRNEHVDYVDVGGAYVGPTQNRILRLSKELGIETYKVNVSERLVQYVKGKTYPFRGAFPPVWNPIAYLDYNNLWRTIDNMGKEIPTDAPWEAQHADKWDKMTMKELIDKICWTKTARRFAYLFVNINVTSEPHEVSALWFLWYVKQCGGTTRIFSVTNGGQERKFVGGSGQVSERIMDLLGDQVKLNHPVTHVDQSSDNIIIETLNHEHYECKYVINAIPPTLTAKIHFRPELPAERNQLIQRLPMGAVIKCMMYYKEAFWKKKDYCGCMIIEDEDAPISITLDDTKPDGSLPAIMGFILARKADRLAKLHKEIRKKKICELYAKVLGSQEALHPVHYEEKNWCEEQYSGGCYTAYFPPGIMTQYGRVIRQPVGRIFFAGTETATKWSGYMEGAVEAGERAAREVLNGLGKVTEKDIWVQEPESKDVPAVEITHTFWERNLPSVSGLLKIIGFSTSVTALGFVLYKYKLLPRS
In short: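 Recombinant human MAO-A was measured with the MAO-Glo kit, modified. Compounds were in DMSO (1% DMSO final) and preincubated with enzyme 15 min at room temperature. Luciferin-derivative substrate was then added and the reaction run 60 min at room temperature. Luciferase detection reagent was added for 20 min and luminescence read. Buffer without enzyme served as the 100% inhibition control; DMSO alone as the no-inhibition control. Percent inhibition = (Max − signal)/(Max − Min)×100.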

Enterococcus faecium [1] = assay: Antibacterial activity against vancomycin-resistant Enterococcus faecium assessed as complete reduction in bacterial cell growth by CLSI protocol based broth liquid microdilution method; assay type: functional
In short: (§1)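 Broth liquid microdilution per CLSI guidelines; isolates identified on an automated MicroScan system before testing. MIC taken as lowest concentration giving total inhibition of bacterial growth, reported in μg/mL. S. aureus ATCC29213 run as the control strain.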

Staphylococcus aureus [2] = assay: Potency index, ratio of MIC of linezolid to MIC of compound for antibacterial activity against clinical isolates of methicillin-sensitive Staphylococcus aureus by CLSI protocol based broth liquid microdilution method; assay type: functional
[3] = Stability in simulated gastric acid assessed as compound remaining at pH 1.2 incubated for 1.5 hrs; assay type: ADME; conditions: read-out: Stability
[4] = Stability in simulated gastric acid assessed as compound remaining at pH 1.2 incubated for 0.5 hrs; assay type: ADME; conditions: read-out: Stability
Enterococcus faecium [5] = assay: Antibacterial activity against clinical isolates of vancomycin-resistant Enterococcus faecium assessed as complete reduction in bacterial cell growth by CLSI protocol based broth liquid microdilution method; assay type: functional; in short: as §1
[6] = Stability in simulated gastric acid assessed as compound remaining at pH 1.2 incubated for 1 hr; assay type: ADME; conditions: read-out: Stability
Enterococcus faecalis [7] = assay: Antibacterial activity against linezolid-resistant Enterococcus faecalis assessed as complete reduction in bacterial cell growth by CLSI protocol based broth liquid microdilution method; assay type: functional; in short: as §1
[8] = Stability in simulated gastric acid assessed as compound remaining at pH 1.2 incubated for 2 hrs; assay type: ADME; conditions: read-out: Stability
HepG2 = assay: Cytotoxicity against human HepG2 cells assessed as reduction in cell viability incubated for 48 hrs by MTT assay; assay type: cell-based; conditions: HepG2, 48 h
In short: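 HepG2 cells were grown in RPMI1640 with 10% FBS and plated at about 4×10^4 cells/well in MEM. After 24 h at 37 °C in 5% CO2, compounds were added at the indicated final concentrations for 48 h. MTT was added (0.5 mg/mL final) for 4 h at 37 °C and the formazan dissolved in DMSO. Absorbance was read at 492 nm (630 nm reference). Each compound was tested three times; IC50 given as mean ± SD.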

Enterococcus faecalis [9] = assay: Antibacterial activity against clinical isolates of linezolid-resistant Enterococcus faecalis assessed as complete reduction in bacterial cell growth by CLSI protocol based broth liquid microdilution method; assay type: functional; in short: as §1
Staphylococcus aureus [10] = assay: Antibacterial activity against methicillin-resistant Staphylococcus aureus assessed as complete reduction in bacterial cell growth by CLSI protocol based broth liquid microdilution method; assay type: functional; in short: as §1
Staphylococcus aureus [11] = assay: Antibacterial activity against methicillin-sensitive Staphylococcus aureus assessed as complete reduction in bacterial cell growth by CLSI protocol based broth liquid microdilution method; assay type: functional; in short: as §1
Staphylococcus aureus [12] = assay: Antibacterial activity against clinical isolates of methicillin-sensitive Staphylococcus aureus assessed as reduction in bacterial cell growth by CLSI protocol based broth microdilution method; assay type: functional; in short: as §1
Staphylococcus aureus [13] = assay: Antibacterial activity against Staphylococcus aureus ATCC 29213 assessed as complete reduction in bacterial cell growth by CLSI protocol based broth liquid microdilution method; assay type: functional; in short: as §1
Enterococcus faecalis [14] = assay: Potency index, ratio of rade-zolid MIC to compound MIC for antibacterial activity against linezolid-resistant Enterococcus faecalis by CLSI protocol based broth liquid microdilution method; assay type: functional
[15] = Stability in human liver microsomes assessed as half life at 1.5 uM preincubated for 5 mins with NADPH and measured after 45 mins by LC/MS analysis; assay type: ADME, Microsome
In short: (§2)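 Compound solution at 1.5 µM with 0.75 mg/mL microsomes (before NADPH addition) was preincubated 5 min at 37 °C. Reactions were started with NADPH (6 mM stock). Samples were quenched with acetonitrile containing internal standard at 0, 5, 15, 30 and 45 min, then centrifuged, and the supernatant was diluted with water for LC/MS. Runs were in duplicate. T1/2 = ln2/k from the log-linear slope, and CLint was derived from T1/2.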

[16] = Stability in human liver microsomes assessed as intrinsic clearance at 1.5 uM preincubated for 5 mins with NADPH and measured after 45 mins by LC/MS analysis; assay type: ADME, Microsome; conditions: read-out: CLH; in short: as §2
[17] = Solubility of compound in water by UV spectrophotometric analysis; assay type: physicochemical
Staphylococcus aureus [18] = assay: Antibacterial activity against clinical isolates of methicillin-resistant Staphylococcus aureus assessed as complete reduction in bacterial cell growth by CLSI protocol based broth liquid microdilution method; assay type: functional; in short: as §1
Staphylococcus aureus [19] = assay: Potency index, ratio of rade-zolid MIC to compound MIC for antibacterial activity against Staphylococcus aureus ATCC 29213 by CLSI protocol based broth liquid microdilution method; assay type: functional
Enterococcus faecium [20] = assay: Potency index, ratio of rade-zolid MIC to compound MIC for antibacterial activity against vancomycin-resistant Enterococcus faecium by CLSI protocol based broth liquid microdilution method; assay type: functional
Staphylococcus aureus [21] = assay: Potency index, ratio of rade-zolid MIC to compound MIC for antibacterial activity against methicillin-sensitive Staphylococcus aureus by CLSI protocol based broth liquid microdilution method; assay type: functional
[22] = Stability in human liver microsomes assessed as compound remaining at 1.5 uM preincubated for 5 mins with NADPH and measured after 45 mins by LC/MS analysis; assay type: ADME, Microsome; in short: as §2
[23] = Drug metabolism in rat plasma assessed as N-[[(5S)-3-[3-fluoro-4-(4-formylphenyl)phenyl]-2-oxo-oxazolidin-5-yl]methyl]acetamide formation administered vig ig route measured by UPLC-QTOF/MS analysis; assay type: ADME; conditions: po
[24] = Drug metabolism in rat plasma assessed as 4-[4-[(5S)-5-(acetamidomethyl)-2-oxo-oxazolidin-3-yl]-2-fluoro-phenyl]benzoic acid formation administered vig ig route measured by UPLC-QTOF/MS analysis; assay type: ADME; conditions: po
[25] = Drug metabolism in rat plasma assessed as N-[[(5S)-3-[3-fluoro-4-[3-hydroxy-4-[(E)-(4-methylpiperazin-1-yl)iminomethyl]phenyl]phenyl]-2-oxo-oxazolidin-5-yl]methyl]acetamide formation administered vig ig route measured by UPLC-QTOF/MS analysis; assay type: ADME; conditions: po
[26] = Drug metabolism in rat plasma assessed as N-[[(5S)-3-[3-fluoro-4-[4-[(E)-piperazin-1-yliminomethyl]phenyl]phenyl]-2-oxo-oxazolidin-5-yl]methyl]acetamide formation administered vig ig route measured by UPLC-QTOF/MS analysis; assay type: ADME; conditions: po
[27] = Metabolic stability in rat assessed as half life measured after intragastric administration; assay type: ADME; conditions: in vivo, po

SMILES	inhibition at 1 h, 30 µM (MAO-A) [%]	MIC (Enterococcus faecium [1]) [µg/mL]	remaining at 1.5 h [3] [%]	remaining at 0.5 h [4] [%]	MIC (Enterococcus faecium [5]) [µg/mL]	remaining at 1 h [6] [%]	MIC (Enterococcus faecalis [7]) [µg/mL]	remaining at 2 h [8] [%]	pIC50 (HepG2)	MIC (Enterococcus faecalis [9]) [µg/mL]	MIC (Staphylococcus aureus [10]) [µg/mL]	MIC (Staphylococcus aureus [11]) [µg/mL]	MIC (Staphylococcus aureus [12]) [µg/mL]	MIC (Staphylococcus aureus [13]) [µg/mL]	Ratio (Enterococcus faecalis [14])	CLint scaled at 1.5 µM [16] [mL/min/kg]	solubility [17] [µg/mL]	Ratio (Staphylococcus aureus [19])	Ratio (Enterococcus faecium [20])	Ratio (Staphylococcus aureus [21])	other results
CC(=O)NC[C@H]1CN(c2ccc(-c3ccc(/C=N/N4CCSCC4)c(O)c3)c(F)c2)C(=O)O1	62	0.125 (≈ 0.265 µM)	82.9	96	0.125 to 0.25 (≈ 0.265 to 0.529 µM)	94.6	0.125 (≈ 0.265 µM)	75.9	< 4.60	0.125 to 0.25 (≈ 0.265 to 0.529 µM)	0.125 (≈ 0.265 µM)	0.125 (≈ 0.265 µM)	0.125 to 0.25 (≈ 0.265 to 0.529 µM)	0.125 (≈ 0.265 µM)	–	–	–	–	–	–	Ratio (Staphylococcus aureus [2]): 4 - 32
CC(=O)NC[C@H]1CN(c2ccc(-c3ccc(/C=N/N4CCN(C)CC4)nc3)c(F)c2)C(=O)O1	79	0.25 (≈ 0.55 µM)	96.2	98.3	0.25 to 0.5 (≈ 0.55 to 1.1 µM)	96.8	0.25 (≈ 0.55 µM)	95.8	< 4.60	0.25 to 0.5 (≈ 0.55 to 1.1 µM)	0.125 (≈ 0.275 µM)	0.125 (≈ 0.275 µM)	2 (≈ 4.4 µM)	0.125 (≈ 0.275 µM)	2 - 4	17.2	63 (≈ 139 µM)	2 - 4	2 - 4	2 - 4	half-life at 1.5 µM ([15]; liver microsomes): 1.68 h; MIC (Staphylococcus aureus [18]): 2 µg/mL (≈ 4.4 µM); remaining at 0.75 h, 1.5 µM ([22]; liver microsomes, read-out: Stability): 74.9%
CC(=O)NC[C@H]1CN(c2ccc(-c3ccc(/C=N/N4CCN(C)CC4)cc3)c(F)c2)C(=O)O1	–	–	–	–	–	–	–	–	–	–	–	–	–	–	–	–	11.9 (≈ 26.2 µM)	–	–	–	Drug metabolism [23]: Metabolite_Detected; Drug metabolism [24]: Metabolite_Detected; Drug metabolism [25]: Metabolite_Detected; Drug metabolism [26]: Metabolite_Detected; half-life [27]: 2.7 h
CC(=O)NC[C@H]1CN(c2ccc(-c3ccc(/C=N/N4CCSCC4)nc3)c(F)c2)C(=O)O1	75	0.25 (≈ 0.546 µM)	98.6	99.4	1 (≈ 2.19 µM)	99	0.25 (≈ 0.546 µM)	98	< 4.60	0.5 (≈ 1.09 µM)	0.125 (≈ 0.273 µM)	0.25 (≈ 0.546 µM)	0.25 to 0.5 (≈ 0.546 to 1.09 µM)	0.125 (≈ 0.273 µM)	2 - 4	90.3	57 (≈ 125 µM)	2 - 4	2 - 4	2 - 4	t1/2 ([15]; microsomes, 0.75 h, 1.5 µM): 0.3207 h; Stability ([22]; microsomes, 0.75 h, 1.5 µM): 0.62%
